According to ChEMBL document CHEMBL4725393, “Prodrug Strategies to Improve the Solubility of the HCV NS5A Inhibitor Pibrentasvir (ABT-530)” (J Med Chem, 2020):
≈ marks a conversion by molar mass, not a printed value.

Legend:
[1] = Equilibrium solubility of compound at pH 1 incubated for 24 to 48 hrs by HPLC analysis; type: physicochemical; settings: buffer, time 24-48 hrs
Procedure, shortened: (§1)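 For equilibrium solubility, excess solid was added to 3–4 mL of medium, in triplicate. Suspension pH was read after equilibration. Solids were removed by centrifugation at 4000 rpm at 25 °C, and the supernatant was passed through a 0.45 µm filter, discarding the first 2 mL. The filtrate was quantified by HPLC against standard curves.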

[2] = AUC in CD1 mouse assessed as pibrentasvir1 level at 6 mg/kg, po measured up to 24 hrs; type: ADME, organism-based; design: route oral, dose 6 mg/kg, time <=24; settings: in vivo
Procedure, shortened: (§2)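 CD-1 mice with free access to food and water received an oral gavage of prodrug or PIB at 10 mL/kg in 0.2% HPMC. The dose was adjusted for prodrug MW to equal 6 mg/kg PIB. K2EDTA blood was drawn at 0.25, 0.5, 1, 3, 6, 9, 12 and 24 h. Plasma was spun at 3200 x g for 5 min at ~4°C and stored below -15°C. PIB and prodrug were measured; AUC in ng·h/mL, Cmax in ng/mL.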

[3] = Equilibrium solubility of compound at pH 7.4 incubated for 24 to 48 hrs by HPLC analysis; type: physicochemical; settings: buffer, time 24-48 hrs; procedure, shortened: as §1
[4] = Solubility in FeSSIF at pH 5; type: physicochemical; procedure, shortened: as §1
[5] = Cmax in CD1 mouse assessed as pibrentasvir1 level at 6 mg/kg, po measured up to 24 hrs; type: ADME, organism-based; design: route oral, dose 6 mg/kg, time <=24; settings: in vivo; procedure, shortened: as §2
[6] = Stability of compound at pH 7.4 assessed as prodrug remaining level at 125 ug/ml incubated for 24 hrs by HPLC analysis; type: physicochemical; settings: buffer, pH 7.4, 24 h, at 125 µg/mL
Procedure, shortened: (§3)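 A DMSO stock of about 1.25 mg/mL was diluted into 0.1 N HCl (pH 1) or 50 mM phosphate buffer (pH 7.4), giving final concentrations of ~125 µg/mL prodrug and 10% DMSO. The solution was filtered and held at 37 °C in the HPLC autosampler, with injections at several times over 24 h. Percent remaining was calculated from prodrug peak area relative to t0.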

[7] = Stability of compound at pH 1 assessed as prodrug remaining level at 125 ug/ml incubated for 24 hrs by HPLC analysis; type: physicochemical; settings: buffer, pH 1, 24 h, at 125 µg/mL; procedure, shortened: as §3
[8] = AUC in beagle dog assessed as pibrentasvir1 level at 40 mg, po measured up to 24 hrs; type: ADME, organism-based, Canis lupus familiaris; design: route oral, dose 40 mg, time <=24; settings: in vivo
Procedure, shortened: (§4)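 The dose equalled 40 mg PIB after adjustment for prodrug MW. Food was returned at 12 h. K2EDTA plasma was sampled at 0.25–24 h. Cmax is in ng/mL and AUC in ng·h/mL.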

[9] = AUC in CD1 mouse assessed as pibrentasvir1 level at 3 mg/kg, po measured up to 24 hrs; type: ADME, organism-based; design: route oral, dose 3 mg/kg, time <=24; settings: in vivo
Procedure, shortened: (§5)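 CD-1 mice, fed ad libitum, were dosed orally at a prodrug-MW-adjusted dose equal to 3 mg/kg PIB, as a solution or suspension. Serial K2EDTA blood samples were taken from 0.25 to 24 h. Plasma was separated by centrifugation and kept frozen. PIB and prodrug levels were reported as Cmax (ng/mL) and AUC (ng·h/mL).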

[10] = Cmax in CD1 mouse assessed as pibrentasvir1 level at 3 mg/kg, po measured up to 24 hrs; type: ADME, organism-based; design: route oral, dose 3 mg/kg, time <=24; settings: in vivo; procedure, shortened: as §5
[11] = Cmax in beagle dog assessed as pibrentasvir1 level at 40 mg, po measured up to 24 hrs; type: ADME, organism-based, Canis lupus familiaris; design: route oral, dose 40 mg, time <=24; settings: in vivo; procedure, shortened: as §4
[12] = Half life of compound at pH 7.4 at 125 ug/ml at 37 degC by HPLC analysis; type: physicochemical; settings: dose 125 µg/ml

Row | solubility thermodynamic [1] | AUC [2] | solubility thermodynamic [3] | solubility [4] | Cmax [5] | Stabilty [6] | Stabilty [7] | AUC [8] | AUC [9] | Cmax [10] | Cmax [11] | half-life at 125 ug/ml [12] | SMILES
1 | 0.609 mg/mL (≈ 465 µM) | 12.6 µg·h/mL | 0.874 mg/mL (≈ 668 µM) | > 1 mg/mL | 0.784 µg/mL | 80% | 76% | – | – | – | – | – | COC(=O)N[C@H](C(=O)N1CCC[C@H]1c1nc2cc(F)c([C@H]3CC[C@H](c4cc5c(cc4F)nc([C@@H]4CCCN4C(=O)[C@@H](NC(=O)OC)[C@@H](C)OC)n5COC(=O)CCCOP(=O)(O)O)N3c3cc(F)c(N4CCC(c5ccc(F)cc5)CC4)c(F)c3)cc2[nH]1)[C@@H](C)OC
2 | > 1 mg/mL | – | > 1 mg/mL | – | – | – | – | 2.58 µg·h/mL | 0.477 µg·h/mL | 0.028 µg/mL | 0.275 µg/mL | – | COC(=O)N[C@H](C(=O)N1CCC[C@H]1c1nc2cc([C@H]3CC[C@H](c4cc5c(cc4F)nc([C@@H]4CCCN4C(=O)[C@@H](NC(=O)OC)[C@@H](C)OC)n5COP(=O)(O)O)N3c3cc(F)c(N4CCC(c5ccc(F)cc5)CC4)c(F)c3)c(F)cc2n1COP(=O)(O)O)[C@@H](C)OC
3 | 0.567 mg/mL (≈ 425 µM) | – | > 1 mg/mL | – | – | – | – | 0.611 µg·h/mL | 0.353 µg·h/mL | 0.02 µg/mL | 0.066 µg/mL | – | COC(=O)N[C@H](C(=O)N1CCC[C@H]1c1nc2cc(F)c([C@H]3CC[C@H](c4cc5c(cc4F)nc([C@@H]4CCCN4C(=O)[C@@H](NC(=O)OC)[C@@H](C)OC)n5COP(=O)(O)O)N3c3cc(F)c(N4CCC(c5ccc(F)cc5)CC4)c(F)c3)cc2n1COP(=O)(O)O)[C@@H](C)OC
4 | 0.002 mg/mL (≈ 1.47 µM) | 9.56 µg·h/mL | < 0.0002 mg/mL | > 1 mg/mL | 0.584 µg/mL | 28% | 15% | 2.94 µg·h/mL | – | – | 0.288 µg/mL | – | COC(=O)N[C@H](C(=O)N1CCC[C@H]1c1nc2cc(F)c([C@H]3CC[C@H](c4cc5nc([C@@H]6CCCN6C(=O)[C@@H](NC(=O)OC)[C@@H](C)OC)n(COC(=O)Cc6ccccc6OP(=O)(O)O)c5cc4F)N3c3cc(F)c(N4CCC(c5ccc(F)cc5)CC4)c(F)c3)cc2[nH]1)[C@@H](C)OC
5 | > 1 mg/mL | 0.819 µg·h/mL | > 1 mg/mL | – | 0.046 µg/mL | 100% | 91% | – | – | – | – | – | COC(=O)N[C@H](C(=O)N1CCC[C@H]1c1nc2cc(F)c([C@H]3CC[C@H](c4cc5c(cc4F)nc([C@@H]4CCCN4C(=O)[C@@H](NC(=O)OC)[C@@H](C)OC)n5COC(=O)c4cccc(OP(=O)(O)O)c4)N3c3cc(F)c(N4CCC(c5ccc(F)cc5)CC4)c(F)c3)cc2[nH]1)[C@@H](C)OC
6 | > 1 mg/mL | 6.49 µg·h/mL | > 1 mg/mL | > 1 mg/mL | 0.38 µg/mL | 92% | 92% | 3.02 µg·h/mL | – | – | 0.297 µg/mL | – | COC(=O)N[C@H](C(=O)N1CCC[C@H]1c1nc2cc(F)c([C@H]3CC[C@H](c4cc5nc([C@@H]6CCCN6C(=O)[C@@H](NC(=O)OC)[C@@H](C)OC)n(COC(=O)N(C)c6ncccc6COP(=O)(O)O)c5cc4F)N3c3cc(F)c(N4CCC(c5ccc(F)cc5)CC4)c(F)c3)cc2[nH]1)[C@@H](C)OC
7 | 0.146 mg/mL (≈ 112 µM) | 5.57 µg·h/mL | 0.049 mg/mL (≈ 37.4 µM) | > 1 mg/mL | 0.336 µg/mL | 76% | 82% | 4.51 µg·h/mL | – | – | 0.462 µg/mL | – | COC(=O)N[C@H](C(=O)N1CCC[C@H]1c1nc2cc(F)c([C@H]3CC[C@H](c4cc5nc([C@@H]6CCCN6C(=O)[C@@H](NC(=O)OC)[C@@H](C)OC)n(COC(=O)CCCOP(=O)(O)O)c5cc4F)N3c3cc(F)c(N4CCC(c5ccc(F)cc5)CC4)c(F)c3)cc2[nH]1)[C@@H](C)OC
8 | 0.397 mg/mL (≈ 296 µM) | 1.51 µg·h/mL | 0.827 mg/mL (≈ 616 µM) | > 1 mg/mL | 0.096 µg/mL | 100% | 96% | – | – | – | – | – | COC(=O)N[C@H](C(=O)N1CCC[C@H]1c1nc2cc(F)c([C@H]3CC[C@H](c4cc5nc([C@@H]6CCCN6C(=O)[C@@H](NC(=O)OC)[C@@H](C)OC)n(COC(=O)c6cccc(OP(=O)(O)O)c6)c5cc4F)N3c3cc(F)c(N4CCC(c5ccc(F)cc5)CC4)c(F)c3)cc2[nH]1)[C@@H](C)OC
9 | 0.271 mg/mL (≈ 194 µM) | 8.93 µg·h/mL | > 1 mg/mL | > 1 mg/mL | 0.513 µg/mL | 28% | 95% | – | – | – | – | < 24 h | COC(=O)N[C@H](C(=O)N1CCC[C@H]1c1nc2cc(F)c([C@H]3CC[C@H](c4cc5c(cc4F)nc([C@@H]4CCCN4C(=O)[C@@H](NC(=O)OC)[C@@H](C)OC)n5COC(=O)[C@@H](NC(=O)OCOP(=O)(O)O)C(C)C)N3c3cc(F)c(N4CCC(c5ccc(F)cc5)CC4)c(F)c3)cc2[nH]1)[C@@H](C)OC
10 | 0.099 mg/mL (≈ 72.9 µM) | 10.7 µg·h/mL | < 0.0002 mg/mL | > 1 mg/mL | 0.622 µg/mL | 89% | 99% | 1.15 µg·h/mL | – | – | 0.115 µg/mL | – | COC(=O)N[C@H](C(=O)N1CCC[C@H]1c1nc2cc(F)c([C@H]3CC[C@H](c4cc5nc([C@@H]6CCCN6C(=O)[C@@H](NC(=O)OC)[C@@H](C)OC)n(COC(=O)c6ccccc6COP(=O)(O)O)c5cc4F)N3c3cc(F)c(N4CCC(c5ccc(F)cc5)CC4)c(F)c3)cc2[nH]1)[C@@H](C)OC
11 | 0.543 mg/mL (≈ 400 µM) | 2.42 µg·h/mL | 0.092 mg/mL (≈ 67.8 µM) | > 1 mg/mL | 0.132 µg/mL | 84% | 98% | – | – | – | – | – | COC(=O)N[C@H](C(=O)N1CCC[C@H]1c1nc2cc(F)c([C@H]3CC[C@H](c4cc5c(cc4F)nc([C@@H]4CCCN4C(=O)[C@@H](NC(=O)OC)[C@@H](C)OC)n5COC(=O)c4ccccc4COP(=O)(O)O)N3c3cc(F)c(N4CCC(c5ccc(F)cc5)CC4)c(F)c3)cc2[nH]1)[C@@H](C)OC
12 | > 1 mg/mL | – | < 0.0002 mg/mL | – | – | – | – | – | – | – | – | – | COC(=O)N[C@H](C(=O)N1CCC[C@H]1c1nc2cc(F)c([C@H]3CC[C@H](c4cc5c(cc4F)nc([C@@H]4CCCN4C(=O)[C@@H](NC(=O)OC)[C@@H](C)OC)n5COC(=O)[C@@H](N)C(C)C)N3c3cc(F)c(N4CCC(c5ccc(F)cc5)CC4)c(F)c3)cc2[nH]1)[C@@H](C)OC
13 | > 1 mg/mL | 9.75 µg·h/mL | > 1 mg/mL | > 1 mg/mL | 0.567 µg/mL | 90% | 92% | – | – | – | – | – | COC(=O)N[C@H](C(=O)N1CCC[C@H]1c1nc2cc(F)c([C@H]3CC[C@H](c4cc5c(cc4F)nc([C@@H]4CCCN4C(=O)[C@@H](NC(=O)OC)[C@@H](C)OC)n5COC(=O)N(C)c4ncccc4COP(=O)(O)O)N3c3cc(F)c(N4CCC(c5ccc(F)cc5)CC4)c(F)c3)cc2[nH]1)[C@@H](C)OC
14 | 0.114 mg/mL (≈ 81.6 µM) | 8.84 µg·h/mL | < 0.0001 mg/mL | > 1 mg/mL | 0.498 µg/mL | 38% | 95% | 0.122 µg·h/mL | – | – | 0.016 µg/mL | – | COC(=O)N[C@H](C(=O)N1CCC[C@H]1c1nc2cc(F)c([C@H]3CC[C@H](c4cc5nc([C@@H]6CCCN6C(=O)[C@@H](NC(=O)OC)[C@@H](C)OC)n(COC(=O)[C@@H](NC(=O)OCOP(=O)(O)O)C(C)C)c5cc4F)N3c3cc(F)c(N4CCC(c5ccc(F)cc5)CC4)c(F)c3)cc2[nH]1)[C@@H](C)OC
15 | 0.135 mg/mL (≈ 101 µM) | – | 0.123 mg/mL (≈ 92.1 µM) | – | – | – | 100% | 0.355 µg·h/mL | 6.07 µg·h/mL | 0.396 µg/mL | 0.04 µg/mL | – | COC(=O)N[C@H](C(=O)N1CCC[C@H]1c1nc2cc([C@H]3CC[C@H](c4cc5nc([C@@H]6CCCN6C(=O)[C@@H](NC(=O)OC)[C@@H](C)OC)n(COP(=O)(O)O)c5cc4F)N3c3cc(F)c(N4CCC(c5ccc(F)cc5)CC4)c(F)c3)c(F)cc2n1COP(=O)(O)O)[C@@H](C)OC
